Assay results taken from publication PMC3493172 (Biochemistry, 2012).
Changes are numbered by the printed parent chain. “And” between values parts separate entries of the source, which are not always exact repeats. Equal entries are not always repeated. Where two headings read alike, the source gives them in different places.

Assays:
[1] = pKa of the 3-hydroxyl-Δ2-isoxazoline group; type: physicochemical; conditions: pH 7.3, based on its pKa
[2] = system: glutamate transporters in synaptosomes prepared from rat brains; conditions: (+)-HIP-B eutomer versus (−)-HIP-B; cited from earlier work
EAAC1 [3] = target: T1, EAAC1 (Rattus norvegicus, UniProt P51907); assay: Whole-cell current recording of EAAC1WT expressed in HEK 293T cells; type: cell-based; conditions: for effect on anion current when applied alone: 100 μM applied alone, intracellular SCN−
T1 sequence (P51907 1-523): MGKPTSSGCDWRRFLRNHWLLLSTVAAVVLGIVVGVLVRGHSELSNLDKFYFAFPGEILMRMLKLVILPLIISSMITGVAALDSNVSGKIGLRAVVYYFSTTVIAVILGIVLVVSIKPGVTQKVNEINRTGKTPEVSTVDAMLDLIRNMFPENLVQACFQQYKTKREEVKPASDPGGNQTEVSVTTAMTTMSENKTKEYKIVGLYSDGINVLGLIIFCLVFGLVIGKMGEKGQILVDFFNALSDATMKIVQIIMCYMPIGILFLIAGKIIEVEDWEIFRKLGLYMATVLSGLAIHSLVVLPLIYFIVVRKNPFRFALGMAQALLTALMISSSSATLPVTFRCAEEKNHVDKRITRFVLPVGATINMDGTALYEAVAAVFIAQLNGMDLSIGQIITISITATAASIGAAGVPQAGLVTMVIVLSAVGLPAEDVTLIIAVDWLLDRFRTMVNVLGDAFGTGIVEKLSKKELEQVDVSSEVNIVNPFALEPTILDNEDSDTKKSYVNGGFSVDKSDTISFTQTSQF
Procedure, shortened: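 HEK 293T cells transfected with EAAC1 plasmid plus RFP DNA (JetPRIME) and used at least 24 h later; whole-cell patch clamp held at 0 mV. Ki came from test-compound dose-response curves of glutamate-induced anion current at 20, 50 and 100 μM L-glutamate (forward mode: 140 mM NaCl outside, 140 mM KSCN pipette). Reverse mode used KSCN outside with NaCl + 10 mM L-Glu in the pipette. Homoexchange used NaCl + 1 mM L-glutamate outside with NaSCN + 10 mM L-glutamate in the pipette.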

[4] = cited from earlier work
EAAC1 [5] = target: T1, EAAC1; assay: Laser-pulse photolysis of MNI-caged glutamate, pre-steady-state kinetics; type: cell-based
Procedure, shortened: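 HEK 293T cells co-transfected with EAAC1 and RFP plasmids, used ≥24 h later; whole-cell clamp at 0 mV. 1 mM MNI-caged L-glutamate pre-applied 4 s, then ~5 ns 355 nm pulse releasing ~60–100 μM glutamate; 160 ms at 50 kHz, ±10 μM test compound. Bath 140 mM NaMES; pipette 140 mM KMES (transport) or KSCN (anion). Exponential fits→decay rate constants.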

EAAC1 [6] = target: T1, EAAC1; assay: Pre-incubation / rapid solution exchange experiment; type: cell-based
Procedure, shortened: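 Transfected HEK 293T cells, whole-cell at 0 mV; bath 140 mM NaMES, pipette 140 mM KSCN. Test compound (3, 20 or 100 μM) applied 2 s by solution exchange, then rapid washout with simultaneous switch to 1 mM L-glutamate (~10 ms exchange resolution, ~100 mbar). Responses normalised to a 100 μM glutamate control, n = 3; observed rate constants taken as 1/τ.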

EAAC1R446Q = target: T2, EAAC1R446Q (Rattus norvegicus, UniProt P51907, R446Q); assay: Whole-cell current recording of EAAC1 with the R446Q mutation, exchange mode; type: cell-based; conditions: application of 1 mM L-glutamate or 0.2 mM TBOA; NaSCN pipette; 0 mV
T2 sequence (P51907 1-523 R446Q): T1 sequence (P51907 1-523) with R446Q

[7] = physiological conditions; cited from earlier work
glutamate transport = conditions: cited from earlier work

| Structure (SMILES) | fraction in neutral form [1] | eudismic ratio, inhibition of [3H]D-aspartate uptake [2] | effect on anion current when applied alone (EAAC1 [3]; 0 mV) | transport current when applied alone (EAAC1 [3]; 100 μM, NaMES extracellular, KMES pipette, 0 mV) | alleviation of TBOA (1 μM) inhibition of leak anion current (EAAC1 [3]; any concentration tested, up to 70 μM, in the presence of 1 μM TBOA) | Ki (EAAC1 [3]; read-out: Ki value (range used for estimate), approximate value in discussion) [µM] | Ki (EAAC1 [3]; read-out: inhibition constant Ki, glutamate-induced anion current, forward transport mode, 20 μM glutamate, n = 3, 0 mV, KSCN pipette) [µM] | Ki (EAAC1 [3]; read-out: inhibition constant Ki, glutamate-induced anion current, forward transport mode, 100 μM glutamate, n = 3, 0 mV, KSCN pipette) [µM] | Ki (EAAC1 [3]; read-out: inhibition constant in the reverse transport mode, 20 μM glutamate, n = 3, reverse transport mode) [µM] | pKa of the 3-hydroxyl-Δ2-isoxazoline group [4] | effect on peak of transient anion current (EAAC1 [5]; anion conducting mode) | effect on decay time constants τfast and τslow of transient transport current (EAAC1 [5]; forward transport mode) | bimolecular rate constant for binding (EAAC1 [6]; estimated from Ki in the 20 μM range and dissociation on the 50 ms time scale) | time scale of binding at the relevant concentration range (EAAC1 [6]; estimated from bimolecular rate constant) [ms] | time for full reversal of inhibition (EAAC1 [6]; washout) [ms] | time scale of dissociation from binding site (EAAC1 [6]; washout experiment) | current induced in EAAC1R446Q (EAAC1R446Q) [pA] | time constant for activation of anion current by glutamate (EAAC1 [6]; 1 mM glutamate, no inhibitor, limited by solution exchange) [ms] | neurotoxicity [7] | apparent affinity for inhibition of glutamate transport (glutamate transport) |
| --- | --- | --- | --- | --- | --- | --- | --- | --- | --- | --- | --- | --- | --- | --- | --- | --- | --- | --- | --- | --- |
| O=C(O)[C@H]1NC[C@@H]2C(O)=NO[C@@H]21 [(+)-HIP-B, (+)-(3aS,6S,6aS)-3-Hydroxy-4,5,6,6a-tetrahydro-3aH-pyrrolo[3,4-d]isoxazole-6-carboxylic acid] | less than 1% | 10 | did not induce or inhibit anion current | did not elicit transport current | unable to alleviate the TBOA effect | ~20 | 8.7 ± 1.5 | 9.2 ± 1.2 | 23.2 ± 2.5 | 5.1 | inhibited strongly | virtually unaffected | ~10^6 M^−1s^−1 | 20 to 50 | ≤ 500 | 50 to 60 ms and ~50 ms | – | – | – | – |
| N[C@@H](CCC(=O)O)C(=O)O [glutamate, L-glutamate, reference compound] | – | – | – | – | – | – | – | – | – | – | – | – | – | – | – | – | < 5 | 7 ± 2 | – | – |
| N[C@H](C(=O)O)[C@H](OCc1ccccc1)C(=O)O (racemic) [TBOA, DL-threo-β-benzyloxyaspartic acid] | – | – | generated outward current | – | – | – | – | – | – | – | – | – | – | – | – | – | < 5 | – | neurotoxic | sub-μM range |
